From ChEMBL document CHEMBL2424621, “Discovery, synthesis and biological evaluation of cycloprotoberberine derivatives as potential antitumor agents” (Eur J Med Chem, 2013)
Values after ≈ are worked out from the molar mass of the structure shown. Active and inactive are the calls of the source. The rule behind the calls is not given here.

Experiments:
HepG2 [1] = assay: Antiproliferative activity against human HepG2 cells assessed as growth inhibition at 0.6 ug/ml after 48 hrs by SRB assay; format: functional; conditions: HepG2, 48 h, read-out: GI
Outline: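 Single-concentration SRB screen. HepG2 cells were grown in MEM-EBSS with 10% FBS and exposed to 0.6 µg/mL compound for 48 h alongside untreated controls. Cells were fixed with TCA and stained with SRB, then read at 492 nm. Results are given as % inhibition versus control, from triplicates reported as mean and SD.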

HepG2 [2] = assay: Antiproliferative activity against human HepG2 cells assessed as growth inhibition after 48 hrs by SRB assay; format: functional, cell-based; conditions: HepG2, 48 h
Outline: (§1)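 SRB assay. Cells were seeded at 4×10^3–8×10^3/mL in MEM-EBSS with 10% heat-inactivated FBS at 37 °C and 5% CO2, then treated at 0.039, 0.15, 0.63 and 2.5 µg/mL for 24 or 48 h. Cells were fixed with 50% TCA, stained with 0.4% SRB in 1% acetic acid and solubilized in 10 mM Trizma base, with absorbance read at 492 nm. IC50 is the concentration giving 50% of control cell number, from triplicates reported as mean and SD.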

HCT-116 [3] = assay: Antiproliferative activity against human HCT116 cells assessed as growth inhibition after 24 hrs by SRB assay; format: functional, cell-based; conditions: HCT-116, 24 h; outline: as §1
HCT-116 [4] = assay: Antiproliferative activity against human HCT116 cells assessed as growth inhibition after 48 hrs by SRB assay; format: functional, cell-based; conditions: HCT-116, 48 h; outline: as §1
HepG2 [5] = assay: Antiproliferative activity against human HepG2 cells assessed as growth inhibition after 24 hrs by SRB assay; format: functional, cell-based; conditions: HepG2, 24 h; outline: as §1
[6] = biological target: T1, DNA topoisomerase 1 (Homo sapiens) (UniProt P11387); conditions: 18 to 36 uM
T1 sequence (whole entry): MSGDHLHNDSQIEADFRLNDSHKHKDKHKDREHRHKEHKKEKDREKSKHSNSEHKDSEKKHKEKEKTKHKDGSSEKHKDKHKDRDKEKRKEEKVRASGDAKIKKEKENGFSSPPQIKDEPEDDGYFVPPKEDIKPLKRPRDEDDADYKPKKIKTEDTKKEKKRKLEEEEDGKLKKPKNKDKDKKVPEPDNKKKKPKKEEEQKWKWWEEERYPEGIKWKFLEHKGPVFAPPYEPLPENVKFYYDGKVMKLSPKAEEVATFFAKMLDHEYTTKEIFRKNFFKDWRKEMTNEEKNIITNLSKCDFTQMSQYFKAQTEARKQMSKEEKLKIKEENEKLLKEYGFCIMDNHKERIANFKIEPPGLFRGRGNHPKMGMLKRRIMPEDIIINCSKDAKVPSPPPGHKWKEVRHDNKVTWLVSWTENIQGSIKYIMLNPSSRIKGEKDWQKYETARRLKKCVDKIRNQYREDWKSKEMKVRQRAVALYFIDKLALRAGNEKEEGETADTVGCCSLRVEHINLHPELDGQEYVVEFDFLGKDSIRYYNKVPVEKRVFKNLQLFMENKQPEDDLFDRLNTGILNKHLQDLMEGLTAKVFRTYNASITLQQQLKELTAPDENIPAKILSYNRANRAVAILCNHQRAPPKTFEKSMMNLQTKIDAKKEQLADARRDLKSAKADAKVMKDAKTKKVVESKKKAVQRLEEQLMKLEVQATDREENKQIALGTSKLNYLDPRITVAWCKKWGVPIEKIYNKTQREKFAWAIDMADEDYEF

HCT-116 [7] = assay: Cell cycle arrest in human HCT116 cells assessed as accumulation at S phase at 0.5 ug/ml after 24 hrs using propidium iodide staining by flow cytometric analysis (reference value: 29.1%); format: functional
HCT-116 [8] = assay: Cell cycle arrest in human HCT116 cells assessed as accumulation at G2/M phase at 0.5 ug/ml after 12 hrs using propidium iodide staining by flow cytometric analysis (reference value: 22.2%); format: functional
HCT-116 [9] = assay: Cell cycle arrest in human HCT116 cells assessed as accumulation at G2/M phase at 0.5 ug/ml after 24 hrs using propidium iodide staining by flow cytometric analysis (reference value: 22.2%); format: functional
[10] = biological target: DNA topoisomerase 2-alpha (Homo sapiens) (UniProt P11388); assay: Inhibition of human DNA topoisomerase 2 assessed as decatenation of kinetoplast DNA at 15 ug/ml after 30 mins
DNA topoisomerase 2-alpha (Homo sapiens), sequence (P11388 whole entry): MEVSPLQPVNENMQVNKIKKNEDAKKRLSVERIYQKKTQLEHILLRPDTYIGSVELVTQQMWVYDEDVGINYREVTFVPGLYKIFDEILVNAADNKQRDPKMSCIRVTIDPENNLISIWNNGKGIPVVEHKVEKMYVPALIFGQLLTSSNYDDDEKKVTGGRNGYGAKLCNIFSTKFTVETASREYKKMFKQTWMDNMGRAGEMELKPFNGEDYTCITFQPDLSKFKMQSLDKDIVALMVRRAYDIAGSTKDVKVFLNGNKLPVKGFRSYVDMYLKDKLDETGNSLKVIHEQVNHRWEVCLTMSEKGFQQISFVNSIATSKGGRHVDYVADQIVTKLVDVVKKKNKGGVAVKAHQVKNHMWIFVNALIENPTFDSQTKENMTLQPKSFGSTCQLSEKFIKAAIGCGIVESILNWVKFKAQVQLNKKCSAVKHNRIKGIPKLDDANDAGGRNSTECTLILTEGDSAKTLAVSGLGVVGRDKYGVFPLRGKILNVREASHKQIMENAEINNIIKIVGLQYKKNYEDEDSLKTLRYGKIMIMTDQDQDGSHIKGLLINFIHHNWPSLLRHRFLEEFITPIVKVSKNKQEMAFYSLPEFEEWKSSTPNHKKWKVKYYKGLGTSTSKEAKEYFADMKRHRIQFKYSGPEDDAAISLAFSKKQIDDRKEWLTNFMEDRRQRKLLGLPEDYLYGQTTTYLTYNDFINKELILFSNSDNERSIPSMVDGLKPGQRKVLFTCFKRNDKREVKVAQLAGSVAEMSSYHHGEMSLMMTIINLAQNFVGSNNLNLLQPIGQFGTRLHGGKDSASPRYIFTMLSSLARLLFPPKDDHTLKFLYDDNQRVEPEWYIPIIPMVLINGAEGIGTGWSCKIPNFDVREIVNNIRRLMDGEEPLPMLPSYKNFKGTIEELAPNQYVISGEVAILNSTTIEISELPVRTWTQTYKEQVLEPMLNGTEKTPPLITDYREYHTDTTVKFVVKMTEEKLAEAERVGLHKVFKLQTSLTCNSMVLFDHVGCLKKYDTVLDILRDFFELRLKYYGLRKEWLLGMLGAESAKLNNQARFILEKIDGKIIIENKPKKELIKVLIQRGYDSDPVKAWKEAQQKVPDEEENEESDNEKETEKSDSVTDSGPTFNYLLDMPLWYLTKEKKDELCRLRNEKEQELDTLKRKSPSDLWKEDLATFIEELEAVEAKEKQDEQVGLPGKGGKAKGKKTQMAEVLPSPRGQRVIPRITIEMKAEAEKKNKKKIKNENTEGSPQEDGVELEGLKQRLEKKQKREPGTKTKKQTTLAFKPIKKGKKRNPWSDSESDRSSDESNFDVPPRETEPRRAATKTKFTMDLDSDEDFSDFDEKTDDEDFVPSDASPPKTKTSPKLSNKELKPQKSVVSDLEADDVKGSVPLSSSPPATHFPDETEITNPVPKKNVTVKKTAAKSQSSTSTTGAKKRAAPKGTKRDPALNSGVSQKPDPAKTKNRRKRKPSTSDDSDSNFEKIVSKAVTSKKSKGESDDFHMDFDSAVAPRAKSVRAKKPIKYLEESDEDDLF
Outline: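 Decatenation assay with 0.15 µg kinetoplast DNA and 4 U human Top II. Buffer was 50 mM Tris-HCl pH 8, 120 mM KCl, 10 mM MgCl2, 0.5 mM ATP, 0.5 mM DTT and 30 µg/mL BSA, incubated at 37 °C for 30 min with or without compound. Reactions were stopped with Sarkosyl loading dye and run on 1% agarose in TAE at 4 V/cm for 40 min. Gels were stained with ethidium bromide and imaged under UV.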

HCT-116 [11] = assay: Cell cycle arrest in human HCT116 cells assessed as accumulation at G0/G1 phase at 0.5 ug/ml after 4 hrs using propidium iodide staining by flow cytometric analysis (reference value: 48.7%); format: functional
HCT-116 [12] = assay: Cell cycle arrest in human HCT116 cells assessed as accumulation at S phase at 0.5 ug/ml after 4 hrs using propidium iodide staining by flow cytometric analysis (reference value: 29.1%); format: functional
[13] = Antiproliferative activity against human MCF7/ADR cells assessed as growth inhibition after 24 to 48 hrs by SRB assay; format: functional, cell-based; conditions: NCI/ADR-RES
Outline: (§2)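 Parental MCF-7 cells and doxorubicin-resistant MCF-7/ADrR cells were tested; the resistant line was maintained in medium containing DOX. Each line was treated at 0.039–2.5 µg/mL for 24 and 48 h. Growth was read by SRB staining after TCA fixation, with absorbance at 492 nm. IC50 is the concentration reducing cell number to 50% of control, from triplicates.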

[14] = biological target: T1, DNA topoisomerase 1 (Homo sapiens); assay: Inhibition of human DNA topoisomerase 1 assessed as decrease in mobility of relaxed isomers of supercoiled pBR322 DNA at 15 uM after 30 mins
Outline: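 Gel-based relaxation assay with 1 unit human Top I. Enzyme was preincubated with compound at 37 °C for 20 min, then 0.5 µg supercoiled pBR322 DNA was added and incubated at 37 °C for 30 min. Reactions were stopped with 0.5% SDS, bromophenol blue and 15% glycerol. Relaxed and supercoiled forms were resolved by agarose electrophoresis.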

MCF7 = assay: Antiproliferative activity against human MCF7 cells assessed as growth inhibition after 24 to 48 hrs by SRB assay; format: functional, cell-based; outline: as §2
HCT-116 [15] = assay: Cell cycle arrest in human HCT116 cells assessed as accumulation at G0/G1 phase at 0.5 ug/ml after 24 hrs using propidium iodide staining by flow cytometric analysis (reference value: 48.7%); format: functional
HCT-116 [16] = assay: Cell cycle arrest in human HCT116 cells assessed as accumulation at S phase at 0.5 ug/ml after 12 hrs using propidium iodide staining by flow cytometric analysis (reference value: 29.1%); format: functional
HCT-116 [17] = assay: Cell cycle arrest in human HCT116 cells assessed as accumulation at G2/M phase at 0.5 ug/ml after 4 hrs using propidium iodide staining by flow cytometric analysis (reference value: 22.2%); format: functional
HCT-116 [18] = assay: Cell cycle arrest in human HCT116 cells assessed as accumulation at G0/G1 phase at 0.5 ug/ml after 12 hrs using propidium iodide staining by flow cytometric analysis (reference value: 48.7%); format: functional
[19] = biological target: DNA topoisomerase 2-alpha (Homo sapiens) (UniProt P11388); conditions: 100 ug/ml

| SMILES | inhibition of growth at 0.6 µg/mL (HepG2 [1]) [%] | IC50 (HepG2 [2]) [nM] | IC50 (HCT-116 [3]) [nM] | IC50 (HCT-116 [4]) [nM] | IC50 (HepG2 [5]) [nM] | also measured |
| --- | --- | --- | --- | --- | --- | --- |
| COc1ccc2c(c[n+]3c4c2ccc2c5c(cc(c24)CC3)OCO5)c1OCc1ccccc1 | 53.3 | – | – | – | – | – |
| COc1ccc(C(=O)Oc2c(OC)ccc3c2c[n+]2c4c3ccc3c5c(cc(c34)CC2)OCO5)cc1 | 84.5 | 410 | 390 | 430 | 440 | – |
| COc1ccc2c(c[n+]3c4c2ccc2c5c(cc(c24)CC3)OCO5)c1OC(=O)c1ccccc1Cl | 62.3 | – | – | – | – | – |
| COc1ccc2c(c[n+]3c4c2ccc2c5c(cc(c24)CC3)OCO5)c1OC(=O)c1ccc2c(c1)OCO2 | 88.6 | 220 | 3060 | 450 | 420 | – |
| COc1ccc2c(c[n+]3c4c2ccc2c5c(cc(c24)CC3)OCO5)c1OCc1ccc(F)cc1F | 50.7 | – | – | – | – | – |
| COc1ccc(C(=O)Oc2c(OC)ccc3c2c[n+]2c4c3ccc3c5c(cc(c34)CC2)OCO5)cc1[N+](=O)[O-] | 53.6 | – | – | – | – | – |
| CC[C@@]1(O)C(=O)OCc2c1cc1n(c2=O)Cc2cc3cc(O)ccc3nc2-1 [HYDROXYCAMPTOTHECIN] | 85.4 | – | – | – | – | inhibition [6]: Active |
| CCCCOc1c(OC)ccc2c1c[n+]1c3c2ccc2c4c(cc(c23)CC1)OCO4 | 62.6 | – | – | – | – | – |
| COc1ccc2c(c[n+]3c4c2ccc2c5c(cc(c24)CC3)OCO5)c1OC(=O)c1ccccc1.[Cl-] | 86.6 | 140 | 5610 | 410 | 470 | Activity (HCT-116 [7]): 24.6%; Activity (HCT-116 [8]): 51.8%; Activity (HCT-116 [9]): 73.3%; inhibition [10]: Active; Activity (HCT-116 [11]): 13.2%; Activity (HCT-116 [12]): 57.5%; IC50 [13]: 3.66 µg/mL; inhibition [14]: Active; IC50 (MCF7): 2.5 µg/mL; Activity (HCT-116 [15]): 2.18%; Activity (HCT-116 [16]): 45.9%; Activity (HCT-116 [17]): 29.3%; Activity (HCT-116 [18]): 2.29% |
| COc1cc([C@@H]2c3cc4c(cc3[C@@H](O[C@@H]3O[C@@H]5CO[C@@H](C)O[C@H]5[C@H](O)[C@H]3O)[C@H]3COC(=O)[C@H]23)OCO4)cc(OC)c1O | – | – | – | – | – | inhibition [19]: Active |
| COc1ccc2c(c[n+]3c4c2ccc2c5c(cc(c24)CC3)OCO5)c1O | 50 | – | – | – | – | – |
| COc1cccc2c1C(=O)c1c(O)c3c(c(O)c1C2=O)C[C@@](O)(C(=O)CO)C[C@@H]3O[C@H]1C[C@H](N)[C@H](O)[C@H](C)O1 [DOXORUBICIN] | – | – | – | – | – | IC50 [13]: 24.4 µg/mL (≈ 44.9 µM) |
| COc1ccc2c(c[n+]3c4c2ccc2c5c(cc(c24)CC3)OCO5)c1OC(=O)c1ccc(F)c([N+](=O)[O-])c1 | 69.6 | – | – | – | – | – |
| COc1ccc2c(c[n+]3c4c2ccc2c5c(cc(c24)CC3)OCO5)c1OC(=O)c1ccccc1F | 93.7 | 150 | 420 | 280 | 930 | – |
| COc1cc(C(=O)Oc2c(OC)ccc3c2c[n+]2c4c3ccc3c5c(cc(c34)CC2)OCO5)cc(OC)c1OC | 86.5 | 320 | 920 | 370 | 380 | – |
| COc1ccc2c(c[n+]3c4c2ccc2c5c(cc(c24)CC3)OCO5)c1OC(=O)c1ccc(C)cc1 | 63.7 | – | – | – | – | – |
| COc1ccc2c(c[n+]3c4c2ccc2c5c(cc(c24)CC3)OCO5)c1OC(C)=O | 88.7 | 190 | 90 | 840 | 1010 | – |
| COc1ccc2c(c[n+]3c4c2ccc2c5c(cc(c24)CC3)OCO5)c1OC(=O)c1ccc(C)c([N+](=O)[O-])c1 | 50.9 | – | – | – | – | – |
| COc1ccc2c(c[n+]3c4c2ccc2c5c(cc(c24)CC3)OCO5)c1OC(=O)c1ccc(F)cc1F | 92.5 | 130 | 3110 | 390 | 620 | – |
| COc1ccc2c(c[n+]3c4c2ccc2c5c(cc(c24)CC3)OCO5)c1OS(=O)(=O)c1ccccc1 | 56.2 | – | – | – | – | – |
| COc1ccc2c(c[n+]3c4c2ccc2c5c(cc(c24)CC3)OCO5)c1OC(=O)c1ccc(F)cc1 | 70.3 | – | – | – | – | – |
| CCOc1c(OC)ccc2c1c[n+]1c3c2ccc2c4c(cc(c23)CC1)OCO4 | 41.9 | – | – | – | – | – |
| COc1ccc2c(c[n+]3c4c2ccc2c5c(cc(c24)CC3)OCO5)c1OS(=O)(=O)c1ccc(NC(C)=O)cc1 | 8.9 | – | – | – | – | – |
| COc1ccc2c(c[n+]3c4c2ccc2c5c(cc(c24)CC3)OCO5)c1OC | 53.4 | 710 | 560 | 1710 | 1200 | – |
